From ChEMBL document CHEMBL1177762, “Identification of a sulfonamide series of CCR2 antagonists” (Bioorg Med Chem Lett, 2010)

How the values were obtained:
[1] = target: C-C chemokine receptor type 2 (Mus musculus, UniProt P51683); assay: Antagonist activity at mouse CCR2; format: functional
[2] = target: T1, C-C chemokine receptor type 1 (Homo sapiens, UniProt P32246); assay: Antagonist activity at human CCR1 assessed as inhibition of MIP-1-alpha-induced [35S]-GTPgammaS binding after 3 to 4 hrs; format: functional
T1 sequence (P32246 whole entry): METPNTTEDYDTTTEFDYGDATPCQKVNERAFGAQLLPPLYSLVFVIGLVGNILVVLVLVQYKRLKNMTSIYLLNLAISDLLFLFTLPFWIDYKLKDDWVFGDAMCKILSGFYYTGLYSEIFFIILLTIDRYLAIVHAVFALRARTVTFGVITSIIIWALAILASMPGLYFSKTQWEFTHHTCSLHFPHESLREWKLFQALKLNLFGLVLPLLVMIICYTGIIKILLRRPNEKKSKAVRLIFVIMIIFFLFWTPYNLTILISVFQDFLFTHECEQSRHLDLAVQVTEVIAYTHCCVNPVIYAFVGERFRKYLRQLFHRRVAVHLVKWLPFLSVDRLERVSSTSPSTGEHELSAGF

[3] = target: T2, C-C chemokine receptor type 2 (Homo sapiens, UniProt P41597); assay: Antagonist activity at human CCR2 expressed in CHO cells assessed as inhibition of MCP1-induced [35S]-GTPgammaS binding after 3 hrs; format: functional, cell-based
Target sequence in this assay (P41597 whole entry): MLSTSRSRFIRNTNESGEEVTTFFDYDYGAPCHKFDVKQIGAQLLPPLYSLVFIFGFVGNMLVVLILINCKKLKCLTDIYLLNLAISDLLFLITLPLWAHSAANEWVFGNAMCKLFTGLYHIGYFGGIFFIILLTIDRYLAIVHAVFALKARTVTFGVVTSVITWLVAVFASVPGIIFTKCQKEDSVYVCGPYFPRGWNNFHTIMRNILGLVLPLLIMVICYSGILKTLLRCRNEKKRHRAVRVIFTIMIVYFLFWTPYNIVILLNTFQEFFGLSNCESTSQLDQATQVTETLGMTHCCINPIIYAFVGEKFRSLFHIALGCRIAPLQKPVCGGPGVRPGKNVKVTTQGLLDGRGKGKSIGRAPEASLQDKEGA

[4] = Lipophilicity, log D of the compound; format: physicochemical; details: octanol/water
[5] = target: C-C chemokine receptor type 1 (Homo sapiens) (UniProt P32246); assay: Antagonist activity at human CCR1
[6] = target: T3, C-C chemokine receptor type 4 (Homo sapiens, UniProt P51679); assay: Antagonist activity at CCR4; format: functional
T3 sequence (P51679 whole entry): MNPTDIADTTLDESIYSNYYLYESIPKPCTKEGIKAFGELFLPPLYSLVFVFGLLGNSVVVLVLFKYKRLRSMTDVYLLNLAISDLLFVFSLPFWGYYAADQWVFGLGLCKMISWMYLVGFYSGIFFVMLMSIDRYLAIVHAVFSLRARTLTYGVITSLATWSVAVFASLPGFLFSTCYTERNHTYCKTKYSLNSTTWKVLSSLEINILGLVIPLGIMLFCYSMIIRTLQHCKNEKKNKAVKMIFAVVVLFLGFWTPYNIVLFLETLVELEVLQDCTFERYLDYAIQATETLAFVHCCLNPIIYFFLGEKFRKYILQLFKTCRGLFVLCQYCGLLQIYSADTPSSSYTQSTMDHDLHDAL

[7] = target: Voltage-gated inwardly rectifying potassium channel KCNH2 (Homo sapiens, UniProt Q12809); assay: Binding affinity to human ERG by fluorescence-polarization binding assay
Sequence of Voltage-gated inwardly rectifying potassium channel KCNH2 (Q12809 whole entry): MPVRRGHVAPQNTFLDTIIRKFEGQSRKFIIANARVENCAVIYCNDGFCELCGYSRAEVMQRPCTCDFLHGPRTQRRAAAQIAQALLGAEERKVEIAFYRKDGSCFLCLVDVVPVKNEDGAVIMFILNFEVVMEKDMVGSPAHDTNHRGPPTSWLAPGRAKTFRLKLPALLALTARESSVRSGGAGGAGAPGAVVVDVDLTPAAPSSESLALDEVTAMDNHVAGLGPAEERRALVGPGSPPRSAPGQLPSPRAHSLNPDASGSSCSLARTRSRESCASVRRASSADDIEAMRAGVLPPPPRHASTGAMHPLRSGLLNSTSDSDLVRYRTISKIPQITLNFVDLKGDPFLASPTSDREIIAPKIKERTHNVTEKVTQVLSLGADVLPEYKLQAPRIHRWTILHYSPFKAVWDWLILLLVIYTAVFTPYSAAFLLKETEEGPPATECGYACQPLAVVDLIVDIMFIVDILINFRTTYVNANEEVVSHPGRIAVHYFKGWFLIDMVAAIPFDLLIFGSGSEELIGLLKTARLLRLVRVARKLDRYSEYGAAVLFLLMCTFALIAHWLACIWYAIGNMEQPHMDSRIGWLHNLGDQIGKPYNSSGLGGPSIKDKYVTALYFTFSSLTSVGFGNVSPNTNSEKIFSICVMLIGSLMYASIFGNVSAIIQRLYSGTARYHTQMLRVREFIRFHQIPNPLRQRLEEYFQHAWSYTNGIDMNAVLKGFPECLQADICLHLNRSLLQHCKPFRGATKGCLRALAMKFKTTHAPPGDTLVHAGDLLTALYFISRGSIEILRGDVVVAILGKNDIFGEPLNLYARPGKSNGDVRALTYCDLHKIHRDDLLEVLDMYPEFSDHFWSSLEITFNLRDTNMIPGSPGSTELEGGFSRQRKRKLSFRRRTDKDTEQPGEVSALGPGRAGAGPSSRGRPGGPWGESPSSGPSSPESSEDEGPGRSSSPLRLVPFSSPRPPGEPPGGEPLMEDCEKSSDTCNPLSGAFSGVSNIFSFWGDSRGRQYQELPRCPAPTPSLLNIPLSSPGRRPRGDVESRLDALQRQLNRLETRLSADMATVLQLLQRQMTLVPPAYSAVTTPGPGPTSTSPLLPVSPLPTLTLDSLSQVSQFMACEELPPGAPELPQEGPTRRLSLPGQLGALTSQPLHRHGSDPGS

[8] = target: T2, C-C chemokine receptor type 2; assay: Antagonist activity at CCR2 in human THP1 cells assessed as inhibition of CCL2-induced chemotaxis at 1 uM in presence of 0.1% human serum; format: functional, cell-based; details: THP-1
Procedure, shortened: (§1)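 Boyden chamber (48-well) chemotaxis of THP-1 cells stimulated with CCL2. Foetal bovine serum or human serum was added to the assay buffer.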
Target sequence in this assay (P41597 whole entry, looked up): as the sequence (P41597 whole entry) above

[9] = Half life in po dosed in rat; format: ADME, organism-based; details: in vivo
[10] = Clearance in rat; format: ADME, organism-based; details: in vivo
Cytochrome P450 2C19 = Cytochrome P450 2C19 (Homo sapiens, UniProt P33261); assay: Inhibition of CYP2C19; format: ADME
Sequence of Cytochrome P450 2C19 (P33261 whole entry): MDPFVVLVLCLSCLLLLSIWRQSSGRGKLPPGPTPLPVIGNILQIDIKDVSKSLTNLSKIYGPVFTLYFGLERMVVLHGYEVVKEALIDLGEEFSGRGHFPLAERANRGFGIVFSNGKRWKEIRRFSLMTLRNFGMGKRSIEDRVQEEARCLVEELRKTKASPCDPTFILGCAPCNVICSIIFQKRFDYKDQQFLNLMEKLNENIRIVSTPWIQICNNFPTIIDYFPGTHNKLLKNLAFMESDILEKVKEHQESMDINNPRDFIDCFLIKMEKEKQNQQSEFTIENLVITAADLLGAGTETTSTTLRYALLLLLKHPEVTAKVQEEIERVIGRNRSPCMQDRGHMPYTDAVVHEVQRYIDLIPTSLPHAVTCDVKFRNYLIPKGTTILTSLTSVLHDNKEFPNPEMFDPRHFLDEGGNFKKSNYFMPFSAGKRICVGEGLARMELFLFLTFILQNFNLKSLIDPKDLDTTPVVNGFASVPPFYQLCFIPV

Cytochrome P450 1A2 = target: T4, Cytochrome P450 1A2 (Homo sapiens, UniProt P05177); assay: Inhibition of CYP1A2; format: ADME
T4 sequence (P05177 whole entry): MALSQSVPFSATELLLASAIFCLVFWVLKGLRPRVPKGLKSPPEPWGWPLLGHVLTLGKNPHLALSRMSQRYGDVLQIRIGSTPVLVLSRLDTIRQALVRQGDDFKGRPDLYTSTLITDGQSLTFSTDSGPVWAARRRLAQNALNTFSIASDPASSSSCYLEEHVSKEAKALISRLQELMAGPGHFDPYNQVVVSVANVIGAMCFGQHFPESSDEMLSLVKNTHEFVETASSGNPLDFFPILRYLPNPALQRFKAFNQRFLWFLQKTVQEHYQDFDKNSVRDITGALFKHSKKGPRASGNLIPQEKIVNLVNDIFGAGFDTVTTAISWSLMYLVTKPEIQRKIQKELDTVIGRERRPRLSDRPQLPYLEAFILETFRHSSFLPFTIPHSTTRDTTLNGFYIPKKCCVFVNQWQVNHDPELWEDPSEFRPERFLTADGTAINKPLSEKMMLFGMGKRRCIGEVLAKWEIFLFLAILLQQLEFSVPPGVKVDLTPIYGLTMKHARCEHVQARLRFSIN

Cytochrome P450 2C9 = Cytochrome P450 2C9 (Homo sapiens, UniProt P11712); assay: Inhibition of CYP2C9; format: ADME
Sequence of Cytochrome P450 2C9 (P11712 whole entry): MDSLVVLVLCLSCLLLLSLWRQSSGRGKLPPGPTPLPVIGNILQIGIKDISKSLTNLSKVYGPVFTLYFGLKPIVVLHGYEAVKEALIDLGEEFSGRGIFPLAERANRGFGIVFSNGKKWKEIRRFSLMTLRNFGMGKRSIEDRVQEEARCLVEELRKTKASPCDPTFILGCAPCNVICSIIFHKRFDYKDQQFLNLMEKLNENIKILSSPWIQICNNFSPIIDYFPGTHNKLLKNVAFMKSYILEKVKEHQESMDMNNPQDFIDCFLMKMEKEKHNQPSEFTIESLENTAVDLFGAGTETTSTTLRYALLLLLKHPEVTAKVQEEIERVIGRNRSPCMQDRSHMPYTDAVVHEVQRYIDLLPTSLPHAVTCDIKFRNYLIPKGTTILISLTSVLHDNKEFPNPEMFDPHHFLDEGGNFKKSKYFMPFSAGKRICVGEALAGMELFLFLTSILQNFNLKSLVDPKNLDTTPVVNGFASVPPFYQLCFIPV

Rattus norvegicus = organism: Rattus norvegicus; assay: Volume of distribution in rat; format: ADME, organism-based; details: in vivo
[11] = Oral bioavailability in rat; format: ADME, organism-based; details: in vivo
Cytochrome P450 3A4 = Cytochrome P450 3A4 (Homo sapiens, UniProt P08684); assay: Inhibition of CYP3A4; format: ADME
Sequence of Cytochrome P450 3A4 (P08684 whole entry): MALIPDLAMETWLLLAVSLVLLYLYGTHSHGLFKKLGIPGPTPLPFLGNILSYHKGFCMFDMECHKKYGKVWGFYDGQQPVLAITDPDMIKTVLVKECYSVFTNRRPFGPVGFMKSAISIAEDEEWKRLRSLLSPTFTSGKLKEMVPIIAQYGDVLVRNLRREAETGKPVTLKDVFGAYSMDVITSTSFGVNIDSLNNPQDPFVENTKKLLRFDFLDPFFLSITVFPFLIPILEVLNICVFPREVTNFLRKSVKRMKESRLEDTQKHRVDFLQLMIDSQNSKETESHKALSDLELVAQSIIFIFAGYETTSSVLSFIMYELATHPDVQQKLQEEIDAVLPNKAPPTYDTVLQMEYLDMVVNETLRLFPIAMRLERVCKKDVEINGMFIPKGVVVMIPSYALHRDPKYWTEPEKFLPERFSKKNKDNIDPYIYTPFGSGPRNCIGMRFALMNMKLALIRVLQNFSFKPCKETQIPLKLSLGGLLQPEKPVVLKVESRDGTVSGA

[12] = Half life in iv dosed in rat; format: ADME, organism-based; details: in vivo
[13] = target: T2, C-C chemokine receptor type 2; assay: Antagonist activity at CCR2 in human THP1 cells assessed as inhibition of CCL2-induced chemotaxis at 1 uM in presence of 1% human serum; format: functional, cell-based; details: THP-1; procedure, shortened: as §1
Target sequence in this assay (P41597 whole entry, looked up): as the sequence (P41597 whole entry) above

[14] = target: T5, C-C chemokine receptor type 5 (Homo sapiens, UniProt P51681); assay: Antagonist activity at CCR5 at 10 uM; format: functional; design: scale not given: the % may be the effect or the level left
Target sequence in this assay (P51681 whole entry, looked up): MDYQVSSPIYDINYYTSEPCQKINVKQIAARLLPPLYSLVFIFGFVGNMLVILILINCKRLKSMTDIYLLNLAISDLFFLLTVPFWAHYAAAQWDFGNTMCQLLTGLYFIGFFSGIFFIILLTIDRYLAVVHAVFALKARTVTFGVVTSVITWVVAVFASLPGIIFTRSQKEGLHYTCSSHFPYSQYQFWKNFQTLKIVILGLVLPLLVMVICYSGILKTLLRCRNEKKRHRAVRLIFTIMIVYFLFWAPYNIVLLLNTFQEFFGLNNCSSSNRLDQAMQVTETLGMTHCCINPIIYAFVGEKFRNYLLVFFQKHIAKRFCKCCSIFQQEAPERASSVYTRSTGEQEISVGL

Cytochrome P450 2D6 = Cytochrome P450 2D6 (Homo sapiens, UniProt P10635); assay: Inhibition of CYP2D6; format: ADME
Sequence of Cytochrome P450 2D6 (P10635 whole entry): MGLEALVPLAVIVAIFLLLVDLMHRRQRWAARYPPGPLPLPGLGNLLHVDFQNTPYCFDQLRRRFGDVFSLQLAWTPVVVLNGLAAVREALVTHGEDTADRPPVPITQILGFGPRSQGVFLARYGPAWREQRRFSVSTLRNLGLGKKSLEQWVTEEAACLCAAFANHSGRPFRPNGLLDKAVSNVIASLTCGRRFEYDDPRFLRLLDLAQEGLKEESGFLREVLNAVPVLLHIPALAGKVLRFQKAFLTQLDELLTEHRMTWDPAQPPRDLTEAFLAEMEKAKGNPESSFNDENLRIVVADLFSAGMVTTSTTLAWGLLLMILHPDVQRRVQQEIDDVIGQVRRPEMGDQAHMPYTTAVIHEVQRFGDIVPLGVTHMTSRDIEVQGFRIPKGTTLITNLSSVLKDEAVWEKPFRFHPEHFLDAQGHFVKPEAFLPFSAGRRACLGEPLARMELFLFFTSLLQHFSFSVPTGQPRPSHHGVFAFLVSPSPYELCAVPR

[15] = target: T2, C-C chemokine receptor type 2; assay: Antagonist activity at CCR2 in human THP1 cells assessed as inhibition of CCL2-induced chemotaxis at 10 uM in presence of 1% human serum; format: functional, cell-based; details: THP-1; procedure, shortened: as §1
Target sequence in this assay (P41597 whole entry, looked up): as the sequence (P41597 whole entry) above

[16] = target: T5, C-C chemokine receptor type 5; assay: Antagonist activity at CCR5; format: functional
[17] = target: C-C chemokine receptor type 1 (Homo sapiens) (UniProt P32246); assay: Antagonist activity at CCR1

Sequence of C-C chemokine receptor type 2 (Mus musculus, UniProt P51683) (P51683 whole entry): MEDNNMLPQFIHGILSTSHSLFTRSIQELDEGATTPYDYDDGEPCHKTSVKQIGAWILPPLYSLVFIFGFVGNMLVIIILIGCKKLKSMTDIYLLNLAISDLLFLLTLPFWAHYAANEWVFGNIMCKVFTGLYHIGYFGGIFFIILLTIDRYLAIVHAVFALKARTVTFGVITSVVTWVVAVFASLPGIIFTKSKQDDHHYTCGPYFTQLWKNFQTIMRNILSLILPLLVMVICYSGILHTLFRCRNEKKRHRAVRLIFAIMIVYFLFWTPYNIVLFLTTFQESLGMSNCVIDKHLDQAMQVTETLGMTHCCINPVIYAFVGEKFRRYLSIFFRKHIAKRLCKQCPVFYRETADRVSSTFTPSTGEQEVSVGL

## O=C(O)c1c(F)cccc1Oc1ccc(C(F)(F)F)cc1NS(=O)(=O)c1ccc(Cl)cc1
[1]
  Ki: 1000 nM
[2]
  Ki: 126 nM
[3]
  Ki: 126 nM

## O=C(O)c1ccccc1Oc1ccc(Cl)cc1NS(=O)(=O)c1ccccc1
[3]
  Ki: 158 nM

## O=C(O)c1ccccc1Oc1nccnc1NS(=O)(=O)c1ccc(Cl)c(Cl)c1
[3]
  Ki: 794 nM

## O=C(O)c1ccc(Oc2ncc(Cl)cc2NS(=O)(=O)c2ccc(Cl)c(Cl)c2)cc1
[4]
  logD: 0.4
[3]
  Ki: 3.16 nM

## O=C(O)c1ccccc1Oc1ncncc1NS(=O)(=O)c1ccc(Cl)c(Cl)c1
[3]
  Ki: 398 nM

## N#Cc1ccc(Oc2ncc(Cl)cc2NS(=O)(=O)c2ccc(Cl)c(Cl)c2)cn1
[4]
  logD: 2.12
[3]
  Ki: 15.8 nM

## O=C(O)c1c(F)cccc1Oc1ncc(Cl)cc1NS(=O)(=O)c1ccc(Cl)c(Cl)c1
[3]
  Ki: 2 nM

## Cc1cccc(NS(=O)(=O)c2ccc(Cl)cc2)c1Oc1ccccc1C(=O)O
[5]
  Ki: > 3160 nM
[3]
  Ki: > 3160 nM

## Cc1ncccc1Oc1ncc(Cl)cc1NS(=O)(=O)c1ccc(Cl)c(Cl)c1
[6]
  Ki: 1260 nM
[7]
  IC50: > 31600 nM
[8]
  inhibition: 72%
[9]
  half-life: 2.3 h
[10]
  clearance: 4.3 mL/min/kg
Cytochrome P450 2C19
  IC50: 22400 nM
[4]
  logD: 2.7
Cytochrome P450 1A2
  IC50: > 100000 nM
Cytochrome P450 2C9
  IC50: 1350 nM
Rattus norvegicus
  Vd: 0.34 L/kg
[11]
  bioavailability: 75%
Cytochrome P450 3A4
  IC50: 19500 nM
[3]
  Ki: 10 nM
[12]
  half-life: 0.8 h
[13]
  inhibition: 50%
[14]
  Activity: 40%
Cytochrome P450 2D6
  IC50: > 100000 nM

## O=C(O)c1ccccc1Oc1ccc(F)cc1NS(=O)(=O)c1ccc(Cl)cc1
[5]
  Ki: 251 nM
[15]
  inhibition: 52%
[3]
  Ki: 39.8 nM

## O=C(O)c1ccccc1Oc1ccc(Cl)cc1NS(=O)(=O)c1ccc(Cl)c(Cl)c1
[6]
  Ki: 398 nM
[16]
  IC50: 631 nM
[9]
  half-life: 5.9 h
[10]
  clearance: 0.6 mL/min/kg
Cytochrome P450 2C19
  IC50: 11000 nM
Cytochrome P450 1A2
  IC50: 39800 nM
Cytochrome P450 2C9
  IC50: 4170 nM
Rattus norvegicus
  Vd: 0.2 L/kg
[11]
  bioavailability: 70%
Cytochrome P450 3A4
  IC50: 10000 nM
[12]
  half-life: 6.5 h
Cytochrome P450 2D6
  IC50: 53700 nM

## O=C(O)c1ccccc1Oc1ncccc1NS(=O)(=O)c1ccc(Cl)c(Cl)c1
[8]
  inhibition: 60%
[3]
  Ki: 31.6 nM
[13]
  inhibition: 41%

## O=C(O)c1ccccc1Oc1ccc(C(F)(F)F)cc1NS(=O)(=O)c1ccc(Cl)cc1
[1]
  Ki: 1580 nM
[2]
  Ki: 501 nM
[3]
  Ki: 794 nM

## O=C(O)c1ccccc1Oc1c(Cl)cccc1NS(=O)(=O)c1ccc(Cl)cc1
[5]
  Ki: 501 nM
[3]
  Ki: 398 nM

## CS(=O)(=O)Nc1cc(Cl)ccc1Oc1ccccc1C(=O)O
[3]
  Ki: 398 nM

## O=C(O)c1ccccc1Oc1cnccc1NS(=O)(=O)c1ccc(Cl)c(Cl)c1
[8]
  inhibition: 15%
[3]
  Ki: 50.1 nM
[13]
  inhibition: 0%

## O=C(O)c1ccccc1Oc1ccc(Cl)cc1NS(=O)(=O)c1ccc(Cl)cc1
[5]
  Ki: 158 nM
[15]
  inhibition: 65%
[3]
  Ki: 20 nM

## O=C(O)c1cncc(Oc2ncc(Cl)cc2NS(=O)(=O)c2ccc(Cl)c(Cl)c2)c1
[8]
  inhibition: 17%
[4]
  logD: -0.67
[3]
  Ki: 10 nM
[13]
  inhibition: 0%

## Cc1ncccc1Oc1ncc(C#N)cc1NS(=O)(=O)c1ccc(Cl)c(Cl)c1
[8]
  inhibition: 43%
[4]
  logD: 1.5
[3]
  Ki: 50.1 nM
[13]
  inhibition: 12%

## O=C(O)c1ccccc1Oc1ccccc1NS(=O)(=O)c1ccc(Cl)cc1
[1]
  Ki: 2000 nM
[2]
  Ki: 316 nM
[3]
  Ki: 251 nM

## O=S(=O)(Nc1cc(Cl)cnc1Oc1cncc(Cl)c1)c1ccc(Cl)c(Cl)c1
[8]
  inhibition: 55%
[10]
  clearance: 2.4 mL/min/kg
Cytochrome P450 2C19
  IC50: 6610 nM
[4]
  logD: 3.1
Cytochrome P450 1A2
  IC50: > 100000 nM
Cytochrome P450 2C9
  IC50: 1070 nM
Rattus norvegicus
  Vd: 0.2 L/kg
[11]
  bioavailability: 58%
Cytochrome P450 3A4
  IC50: 437 nM
[3]
  Ki: 12.6 nM
[12]
  half-life: 1.2 h
[13]
  inhibition: 0%
Cytochrome P450 2D6
  IC50: > 100000 nM

## O=C(O)c1ccccc1Oc1c(F)cc(C(F)(F)F)cc1NS(=O)(=O)c1ccc(Cl)cc1
[1]
  Ki: 251 nM
[2]
  Ki: 126 nM
[3]
  Ki: 31.6 nM

## O=C(NCCO)c1ccccc1Oc1ncc(Cl)cc1NS(=O)(=O)c1ccc(Cl)c(Cl)c1
[6]
  Ki: 1580 nM
[7]
  IC50: > 63100 nM
[8]
  inhibition: 31%
[10]
  clearance: 13 mL/min/kg
[4]
  logD: 2.1
Rattus norvegicus
  Vd: 0.47 L/kg
[11]
  bioavailability: 37%
[3]
  Ki: 25.1 nM
[12]
  half-life: 1.1 h
[13]
  inhibition: 0%
[14]
  Activity: < 10%

## O=C(O)c1cccc(Oc2ncc(Cl)cc2NS(=O)(=O)c2ccc(Cl)c(Cl)c2)c1
[8]
  inhibition: 42%
[4]
  logD: 0.44
[3]
  Ki: 1.58 nM
[13]
  inhibition: 33%

## O=C(O)c1ccccc1Oc1ccc(Cl)cc1NS(=O)(=O)c1ccc(Cl)s1
[3]
  Ki: 5.01 nM

## N#Cc1ccc(Oc2ccccc2C(=O)O)c(NS(=O)(=O)c2ccc(Cl)cc2)c1
[5]
  Ki: 1000 nM
[3]
  Ki: 63.1 nM

## O=S(=O)(Nc1cc(Cl)cnc1Oc1cccnn1)c1ccc(Cl)c(Cl)c1
[3]
  Ki: 200 nM

## O=C(O)c1ccccc1Oc1cccc(F)c1NS(=O)(=O)c1ccc(Cl)cc1
[3]
  Ki: > 3160 nM
[17]
  Ki: > 3160 nM

## CS(=O)(=O)c1ccc(Oc2ccccc2C(=O)O)c(NS(=O)(=O)c2ccc(Cl)cc2)c1
[3]
  Ki: > 3160 nM

## O=C(O)c1ccccc1Oc1ccc(Cl)cc1NS(=O)(=O)c1cccc(Cl)c1
[3]
  Ki: 7.94 nM

## Cc1ccc(NS(=O)(=O)c2ccc(Cl)cc2)c(Oc2ccccc2C(=O)O)c1
[3]
  Ki: 631 nM
[17]
  Ki: 631 nM
